TRPC6 inh = inhibitors of mouse TRPC6 channel; HEK293-TRPC6, membrane potential dye, ACh-evoked depolarization; stronger effect = lower value; B-score at 10 µM; 310,000 tested, 1.1% active; AID 2553;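 active means B-score under library mean minus 3 SD, initial fluorescence not abnormally high, positive integrated signal ratio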;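 further: B-score derived from integrated fluorescence ratio over the kinetic read; more negative B-score means stronger inhibition of depolarization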
Target sequence (Q61143 whole entry, looked up): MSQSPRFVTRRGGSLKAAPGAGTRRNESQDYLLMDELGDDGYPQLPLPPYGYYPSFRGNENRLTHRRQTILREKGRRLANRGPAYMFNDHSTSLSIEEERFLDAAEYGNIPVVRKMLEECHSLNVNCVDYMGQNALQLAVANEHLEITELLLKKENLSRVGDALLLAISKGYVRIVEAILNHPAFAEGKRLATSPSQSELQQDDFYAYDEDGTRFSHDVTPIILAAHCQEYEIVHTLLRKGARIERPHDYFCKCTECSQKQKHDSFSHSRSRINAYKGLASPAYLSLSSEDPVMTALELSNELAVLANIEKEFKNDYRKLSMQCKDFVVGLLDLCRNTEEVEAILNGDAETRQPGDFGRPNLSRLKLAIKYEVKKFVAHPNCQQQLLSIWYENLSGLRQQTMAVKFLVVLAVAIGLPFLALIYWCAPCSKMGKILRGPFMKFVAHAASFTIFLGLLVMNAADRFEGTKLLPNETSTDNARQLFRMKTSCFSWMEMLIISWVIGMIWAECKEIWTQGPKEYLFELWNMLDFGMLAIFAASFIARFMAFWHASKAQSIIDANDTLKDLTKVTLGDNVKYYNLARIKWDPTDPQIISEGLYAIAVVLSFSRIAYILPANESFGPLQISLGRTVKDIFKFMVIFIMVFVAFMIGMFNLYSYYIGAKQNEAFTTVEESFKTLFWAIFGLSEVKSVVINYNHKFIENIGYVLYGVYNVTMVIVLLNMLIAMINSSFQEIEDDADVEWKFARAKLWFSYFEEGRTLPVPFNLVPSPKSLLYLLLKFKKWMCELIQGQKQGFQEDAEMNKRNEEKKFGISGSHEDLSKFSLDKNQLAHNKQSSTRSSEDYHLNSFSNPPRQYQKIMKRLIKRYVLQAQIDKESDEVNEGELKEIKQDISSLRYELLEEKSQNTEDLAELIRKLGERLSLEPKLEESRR
TRPC4 PAM = allosteric potentiators of mouse TRPC4 channel; Q9QUQ5; HEK293 TRPC4beta/mu-opioid, DAMGO EC20, Fluo-4 Ca2+ flux; stronger effect = higher value; B-score at 10 µM; 310,000 tested, 0.42% active; AID 2227;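 active means B-score of calcium response area above 5 SD of library B-scores, with initial fluorescence ratio within 5 SD of library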
TRPC6 act = mouse TRPC6 channel activation; B-score at 10 µM; AID 2550; HEK293-TRPC6 membrane potential dye fluorescence; stronger effect = higher value; 310,000 tested, 0.13% active;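 active means B-score of the integrated fluorescence ratio above library mean plus 3 SD, and starting fluorescence ratio within library mean plus 5 SD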;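 further: higher score means more depolarization so channel activation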
TRPC4 agonist = activators of mouse TRPC4 channel | HEK293 TRPC4beta/mu-opioid, Fluo4 calcium fluorescence; stronger effect = higher value | Q9QUQ5 | AID 2237 | 310,000 tested, 0.49% active | B-score at 10 µM;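 active means B-score above 5 SD of library B-scores, and initial fluorescence ratio not above library mean plus 5 SD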;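 further: positive B-score marks a calcium rise read as TRPC4 activation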
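Assay system: HEK293 cells stably co-expressing mouse TRPC4beta and mu-opioid receptor / Timing: Fluo4 dye loading 45 min at room temperature, 110 s recording / Signal: Fluo4 calcium-sensitive dye fluorescence, kinetic, 1 Hz baseline / Read-out: integrated baseline-normalised fluorescence ratio, converted to per-well B score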
TRPC4 inh = blocks the mouse TRPC4 cation channel; B-score at 10 µM; HEK293 TRPC4beta/mu-opioid, DAMGO-evoked Fluo4 calcium flux; stronger effect = lower value; 300,000 tested, 0.39% active;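 active means B-score over 3 SD under the library average, no early fluorescence shift, positive overall ratio signal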
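Assay system: TRPC4beta/mu-opioid receptor HEK293 cell line; compound dosing: single concentration per test compound; detection: Fluo4 Ca2+ flux fluorescence; evaluation: per-well B score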
TRPC4 sel inh 2 = mouse TRPC4 off-target activity of TRPC6 inhibitors, second screen. HEK293 TRPC4/MOR, membrane potential dye fluorescence; channel activated by saturating DAMGO dose. shares compounds with TRPC6 inh. AID 2776. inhibition, % at 10 µM. 920 tested, 42% active;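 active means compounds whose fluorescence signal differed from control wells by over 3 SD, either direction, in both duplicate plates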
TRPC4 spec = mouse TRPC4 off-target activity of TRPC6 inhibitors; activity change, negative = inhibition, % at 10 µM; AID 2777; shares compounds with TRPC6 inh; 920 tested, 61% active; HEK293 TRPC4/mu-opioid, membrane potential fluorescence;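 active means rise or fall in signal beyond 3 SD of buffer-only wells in both replicate plates, either sign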;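 further: integrated kinetic ratio of fluorescence range over baseline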
HEK293 MPD ctr 2-1 = parental HEK293 nonspecific activity of TRPC6 inhibitors, second screen | shares compounds with TRPC6 inh | parental HEK293 membrane potential dye fluorescence; maximal acetylcholine challenge after compound addition | signal change vs control, % at 10 µM | 920 tested, 31% active | AID 2779;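 active means membrane potential signal moving either way by over 3 SD of the maximum-effect control, in both duplicate plates, meaning non-specific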
HEK293 MPD ctr-1 = counter-screen for TRPC6 inhibitors: effect in parental HEK293 cells | membrane potential signal change, % at 10 µM | shares compounds with TRPC6 inh | 920 tested, 60% active | parental HEK293 membrane potential dye fluorescence;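 active means membrane potential signal shifting up or down by more than 3 SD of buffer-only wells, on both duplicate plates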
HEK293 MPD ctr-2 = parental HEK293 nonspecific activity of TRPC6 modulators; AID 488924; shares compounds with TRPC6 inh; 2,400 tested, 51% active; membrane potential signal change, % at 10 µM; membrane potential dye fluorescence;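 active means membrane potential signal moves up or down beyond 5 SD from buffer-only wells, on both duplicate plates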
HEK293 MPD ctr 2-2 = second check of TRPC6 modulator effects in parental HEK293 cells. membrane potential dye fluorescence; after compound, maximal acetylcholine stimulation. AID 488926. inhibition, % at 10 µM. 2,400 tested, 14% active. shares compounds with TRPC6 inh;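 active means membrane potential signal drops by more than 5 SD from the mean control signal, in both duplicate plates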
TRPC4/MOR mod = mouse TRPC4 off-target activity of TRPC6 modulators. shares compounds with TRPC6 inh. HEK293 TRPC4/mu-opioid, membrane potential fluorescence. percent change from control (negative = decrease, positive = increase), % at 10 µM. 2,400 tested, 69% active;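 active means membrane potential signal moved up or down beyond 5 SD of buffer control wells, in both duplicate plates, actives on both sides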
TRPC4 ctr inh 2 = mouse TRPC4 off-target activity of TRPC6 modulators, second screen | HEK293 TRPC4/mu-opioid, membrane potential dye fluorescence; stimulated with maximal-effect DAMGO | 2,400 tested, 55% active | inhibition, % at 10 µM | shares compounds with TRPC6 inh;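 active means drop in membrane potential signal beyond 5 SD of the control wells in both duplicate plates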;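 further: TRPC4 counter screen for TRPC6 hits run under conditions tuned for TRPC6 not TRPC4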
TRPC6 inh conf = mouse TRPC6 inhibitor confirmation. shares compounds with TRPC6 inh. HEK293-TRPC6, membrane potential dye, ACh-evoked depolarization. inhibition, % at 10 µM. 3,300 tested, 43% active;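 active means fluorescence ratio falls more than 5 SD below the full-stimulation control mean, in both duplicate runs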;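 further: integrated fluorescence ratio of peak minus minimum over baseline after agonist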
TRPC6 act confirm = confirmation of mouse TRPC6 activators; shares compounds with TRPC6 inh; 2,800 tested, 11% active; activation, % at 10 µM; HEK293-TRPC6 membrane potential dye fluorescence, FDSS;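 active means ratio signal rise beyond 5 SD above unstimulated control wells' mean, seen in both duplicate runs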
Each line names hits and unclear results; the compound was inactive in the other large screens (follow-up assays come after a bar, where shown). A selection: hits, their analogues and other compounds. The true share with any hit is near 2.3%.

Cc1ccc(C23CC4CC(CC(CN)(C4)C2)C3)cc1	TRPC6 inh -7.52 | TRPC4 sel inh 2 42.0% | TRPC4 spec -11.3% | HEK293 MPD ctr 2-1 inactive | HEK293 MPD ctr-1 -176.5% | TRPC6 inh conf inactive | TRPC6 act confirm inactive
CN(C)CCC(=O)N1c2ccccc2Sc2ccc(C(F)(F)F)cc21	TRPC6 inh -6.3 | HEK293 MPD ctr-2 88% | HEK293 MPD ctr 2-2 92% | TRPC4/MOR mod 14% | TRPC4 ctr inh 2 38% | TRPC6 inh conf 89%
Cc1ccc(S(=O)(=O)Nc2ccc(C(=O)N3CCCC3)cc2)cc1	none
CCOC(=O)c1c(C)n(C)c2ccc(OC)c(NC(=O)CCN3CCC(Cc4ccccc4)CC3)c12	TRPC6 inh -5.24 | HEK293 MPD ctr-2 inactive | HEK293 MPD ctr 2-2 inactive | TRPC4/MOR mod inactive | TRPC4 ctr inh 2 69.5% | TRPC6 inh conf 53.5% | TRPC6 act confirm inactive
CC(C)(C)c1ccc(S(=O)(=O)NCCOCC(F)(F)C(F)F)cc1	none
CS(=O)(=O)c1ccccc1-c1nnc(NC(=O)c2ccc(S(=O)(=O)N3CCCC3)cc2)o1	none
COc1ccc(CCC(C)NC2CCCCCCC2)cc1 (stereo unspecified)	TRPC6 inh -5.71 | HEK293 MPD ctr-2 289.0% | HEK293 MPD ctr 2-2 inactive | TRPC4/MOR mod 64.5% | TRPC4 ctr inh 2 76.0% | TRPC6 inh conf 56.0%
Cc1cccn2c(=O)c3cc(C(=O)NCCN4CCOCC4)c(=N)n(Cc4ccc(F)cc4)c3nc12	TRPC6 inh -5.6 | HEK293 MPD ctr-2 inactive | HEK293 MPD ctr 2-2 94% | TRPC4/MOR mod inactive | TRPC4 ctr inh 2 inactive | TRPC6 inh conf inactive | TRPC6 act confirm inactive
O=c1c2cnn(-c3ccc(F)cc3)c2ncn1Cc1ccccc1	none
CN(C)CCCN(C(=O)c1ccco1)c1nc2c(F)cccc2s1	TRPC6 inh -9.8 | TRPC4 sel inh 2 18% | TRPC4 spec -32% | HEK293 MPD ctr 2-1 26% | HEK293 MPD ctr-1 -300% | TRPC6 inh conf 107% | TRPC6 act confirm inactive
Cc1ccc2c(c1)CCCN2C(=O)CSc1ccccc1	none
COC(=O)[C@H](Cc1ccccc1)N(C)S(=O)(=O)c1cccc(S(=O)(=O)N(C)[C@@H](Cc2ccccc2)C(=O)OC)c1	none
Cc1ccc(S(=O)(=O)NC(=O)c2cc(C)n(CCCN3CCOCC3)c2C)cc1	none
CC(=O)Oc1cc2c3c(c1)/C(=C1/SC(=S)NC1=O)C(=O)N3C(C)(C)C=C2C	TRPC6 inh -5.7 | HEK293 MPD ctr-2 -112% | HEK293 MPD ctr 2-2 inactive | TRPC4/MOR mod -28% | TRPC4 ctr inh 2 83% | TRPC6 inh conf 58% | TRPC6 act confirm inactive
O=C(Cn1nnc(-c2ccccc2F)n1)Nc1ccc(S(=O)(=O)NC2CCCC2)cc1	none
O=C(O)C(Cc1ccccc1)N1C(=O)/C(=C/c2ccccc2)SC1=S (stereo unspecified)	none
Cn1c(=O)c2c(nc(CN3CCc4ccccc4C3)n2Cc2ccccc2)n(C)c1=O	TRPC6 inh -5.65, TRPC4 PAM 46 | HEK293 MPD ctr-2 inactive | HEK293 MPD ctr 2-2 inactive | TRPC4/MOR mod 109.0% | TRPC4 ctr inh 2 68.5% | TRPC6 inh conf inactive
CCCCNC(=S)Nc1ccc2nc3n(c(=O)c2c1)CCCCC3	none
O=C(c1ccco1)N1CCCC(c2nc3c(nnn3Cc3ccc(Cl)cc3Cl)c(=O)[nH]2)C1 (stereo unspecified)	none
COCCCNC(=O)CCC(=O)Nc1ccc2nc(N3CCOCC3)cc(C)c2c1	TRPC6 inh -6.8 | TRPC4 sel inh 2 inactive | TRPC4 spec -27.6% | HEK293 MPD ctr 2-1 inactive | HEK293 MPD ctr-1 -359.5% | TRPC6 inh conf 63.9% | TRPC6 act confirm inactive
CC(C)OC(=O)/C(=C/c1ccc2c(c1)c1ccccc1n2C)NC(=O)c1ccccc1	none
C=CC[N+]1(CC#CCOC(c2ccccc2)c2ccccc2)CCOCC1	TRPC6 inh -5.5 | HEK293 MPD ctr-2 inactive | HEK293 MPD ctr 2-2 inactive | TRPC4/MOR mod -16% | TRPC4 ctr inh 2 inactive | TRPC6 inh conf 37% | TRPC6 act confirm inactive
CCC(OCC(O)CN1CCN(CCN2C(=O)c3cccc4cccc(c34)C2=O)CC1)c1ccccc1 (stereo unspecified)	TRPC6 inh -6.1 | HEK293 MPD ctr-2 -90% | HEK293 MPD ctr 2-2 inactive | TRPC4/MOR mod -29% | TRPC4 ctr inh 2 77% | TRPC6 inh conf 60% | TRPC6 act confirm inactive
C=CCN1C2CCCC1CC(NC(=O)Nc1cccc(C(C)=O)c1)C2 (stereo unspecified)	TRPC6 inh -5.4 | HEK293 MPD ctr-2 inactive | HEK293 MPD ctr 2-2 inactive | TRPC4/MOR mod inactive | TRPC4 ctr inh 2 inactive | TRPC6 inh conf 85%
CCOC(=O)C1CCCN(C(=O)c2ccc(C)c([N+](=O)[O-])c2)C1 (stereo unspecified)	TRPC6 inh -5.78 | HEK293 MPD ctr-2 inactive | HEK293 MPD ctr 2-2 64.0% | TRPC4/MOR mod inactive | TRPC4 ctr inh 2 inactive | TRPC6 inh conf 54.5% | TRPC6 act confirm inactive
CNC(=S)NNC(=O)c1cccn(Cc2ccc(Cl)cc2Cl)c1=O	none
Cn1c(=O)[nH]c(=O)c2c1nc(N1CCCCCC1)n2CCN1CCCCCC1	TRPC6 inh -6.62 | TRPC4 sel inh 2 54.0% | TRPC4 spec -10.7% | HEK293 MPD ctr 2-1 inactive | HEK293 MPD ctr-1 -217.5% | TRPC6 inh conf inactive | TRPC6 act confirm inactive
CSc1cccc(NC(=S)N(CCCN2CCCC(C)C2)Cc2cccs2)c1 (stereo unspecified)	TRPC6 inh -8.1 | TRPC4 sel inh 2 48% | TRPC4 spec 2.2% | HEK293 MPD ctr 2-1 inactive | HEK293 MPD ctr-1 3.1% | TRPC6 inh conf 56% | TRPC6 act confirm inactive

Assay outcomes as filed in PubChem BioAssay.
